# Activity calls are given as the source filed them.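 The calls were made as follows, unless noted: active = visually confirmed hit in the image check and inhibition above 20%; inconclusive = visually confirmed hit but inhibition not above 20%; inactive = no visual hit in the image check.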
# Assays:
# [1] = inhibitors of TNFa-induced NFkB p65 translocation, primary screen, imaging, HUVEC, MLSMR starter and 10KST1 sets (AID 438;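 active = inhibition above 20% together with a positive visual image hit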;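 also: compound added about 3h40 before a 20 min TNFalpha stimulation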;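 as to inhibition: signal is the nuclear over cytoplasmic p65 intensity ratio per well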); conditions: HUVEC TNFa-induced p65 nuclear translocation; cell count: measured here: nuclei count (cytotoxicity indicator), at 2.08 µM; inhibition: at 2 µM, stronger effect = higher value, 0% TNFa-plus-vehicle, 100% no-TNFa wells
# [2] = inhibitors of mutant huntingtin aggregation, primary screen, imaging, exon1htt(103Q)mCFP cells, high-content imaging (AID 483;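 active = visual image review flags a hit and inhibition of aggregation exceeds 20%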;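 also: compound exposure lasted 3 days before fixation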;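 as to nuclei count: percent of the per-plate median nuclei count of sample wells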); conditions: exon1htt(103Q)mCFP cell line, aggregate imaging, at 2 µM; inhibition of aggregation: stronger effect = higher value; nuclei count: measured here: cell count, toxicity
# [3] = inhibitors of E-selectin induction by TNFa, primary screen, imaging, HUVEC, immunofluorescence, MLSMR starter and 10KST1 sets (AID 487); conditions: HUVEC TNFalpha-induced E-selectin immunofluorescence imaging, at 2 µM; inhibition: stronger effect = higher value; nuclei count: measured here: cell number, toxicity;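 as to inhibition: signal is fraction of cell area covered by stained E-selectin grains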;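 as to nuclei count: 100% = median nuclei count of all wells on the same plate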
# [4] = biological target: Voltage-gated potassium channel subunit beta-2 (Rattus norvegicus) (UniProt P62483); experiment: KvBeta enzyme negative modulators, primary screen, biochemical, NADPH fluorescence (AID 622;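 active = fluorescence slope higher than the sample average by over 3 SD, cut at about -0.22 in these data, passing the limit was not always enough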;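 also: slope of raw intensity against log time taken from 70 to 1610 s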); conditions: recombinant KvBeta, 4-cyanobenzaldehyde reduction, at 10 µM, stronger effect = higher value
# [5] = biological target: Voltage-gated potassium channel subunit beta-2 (Rattus norvegicus) (UniProt P62483); experiment: KvBeta positive modulators, primary screen, biochemical, NADPH fluorescence (AID 623;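 active = NADPH fluorescence slope more negative than the mean of all samples by about 3 SD, 99.7% confidence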;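 also: fluorescence intensity change per second fitted from 20 to 320 s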); conditions: Recombinant KvBeta, NADPH fluorescence decrease slope, 10 min; at 10 µM; stronger effect = lower value
# [6] = biological target: Alpha-2C adrenergic receptor (Homo sapiens) (UniProt P18825); experiment: modulators of alpha2C/GIRK thallium flux, primary screen, cell-based, HEK293 alpha2C/GIRK1/2 (AID 624;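 active = fluorescence slope after compound addition differing from the mean of all screened samples at 99.7% confidence, in either direction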;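 also: slope of fluorescence ratio to pre-addition baseline per second over 15 to 24 s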); conditions: thallium flux BTC fluorescence, at 10 µM, actives lie on both sides
# [7] = inhibitors of larval lipid processing in zebrafish, primary screen, whole organism, PED6 fluorescence, gall bladder and intestine (AID 686;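 active = a full or partial loss of lipid-probe fluorescence in the fish gall bladder, intestine or both, judged by eye; inactive = no fluorescence loss, or compound toxic to the fish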;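 also: larvae 5 to 7 days old with five fish per well; signal comes from phospholipase A2 cleavage of quenched PED6 carried via bile; overnight exposure to compound and PED6 before scoring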); conditions: Zebrafish larvae PED6 lipid processing, fluorescence scoring; screened at 20 µM (by protocol)
# Summary of the method: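 Doses: 20 µM single dose. Test system: live zebrafish larvae aged 5-7 days, whole organism. Quantity: five larvae per well. Measured by: By-eye fluorescence microscopy. Reagent: ingested quenched lipid PED6 at 100 nM. Read-out: visual per-well fluorescence inhibition score. Times: overnight exposure of larvae to compound plus PED6.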
# [8] = inhibitors of Sendai virus-induced IRF3 signaling, primary screen, TLR/RLR signaling modifier project, cell-based, Sendai virus stimulus, luciferase, 10K MLSCN set (AID 602276;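 active = inhibition at or above 50% at 10 µM; inactive = inhibition below 50%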;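 also: firefly luciferase from ISG56 promoter only with Renilla not read in this screen; 0% = Sendai virus plus DMSO and 100% = medium plus DMSO without virus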); conditions: HEK293 RL24 IRF3 luciferase reporter, at 10 µM, stronger effect = higher value
# [9] = inhibitors of poly I:C-induced TLR3 signaling, primary screen, cell-based, poly I:C stimulus, luciferase, 10K MLSCN set (AID 602277;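 active = inhibition of the reporter signal at or above 50%; inactive = inhibition below 50%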); conditions: HEK293-TLR3 RL24 IRF3 luciferase reporter, at 10 µM, stronger effect = higher value
# Alpha-2C adrenergic receptor (Homo sapiens), sequence (P18825 whole entry, looked up): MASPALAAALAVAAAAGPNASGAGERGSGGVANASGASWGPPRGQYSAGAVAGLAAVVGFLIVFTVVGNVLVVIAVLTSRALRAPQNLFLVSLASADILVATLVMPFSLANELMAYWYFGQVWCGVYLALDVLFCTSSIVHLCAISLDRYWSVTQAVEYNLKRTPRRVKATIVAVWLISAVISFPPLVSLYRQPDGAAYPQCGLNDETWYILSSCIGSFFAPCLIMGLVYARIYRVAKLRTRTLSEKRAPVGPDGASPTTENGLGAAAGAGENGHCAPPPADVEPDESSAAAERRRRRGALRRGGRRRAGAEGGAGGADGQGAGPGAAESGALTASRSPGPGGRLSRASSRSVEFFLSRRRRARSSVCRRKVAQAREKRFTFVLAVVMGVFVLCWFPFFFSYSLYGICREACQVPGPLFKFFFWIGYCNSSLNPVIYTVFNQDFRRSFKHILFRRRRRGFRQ
# Voltage-gated potassium channel subunit beta-2 (Rattus norvegicus), sequence (P62483 whole entry, looked up): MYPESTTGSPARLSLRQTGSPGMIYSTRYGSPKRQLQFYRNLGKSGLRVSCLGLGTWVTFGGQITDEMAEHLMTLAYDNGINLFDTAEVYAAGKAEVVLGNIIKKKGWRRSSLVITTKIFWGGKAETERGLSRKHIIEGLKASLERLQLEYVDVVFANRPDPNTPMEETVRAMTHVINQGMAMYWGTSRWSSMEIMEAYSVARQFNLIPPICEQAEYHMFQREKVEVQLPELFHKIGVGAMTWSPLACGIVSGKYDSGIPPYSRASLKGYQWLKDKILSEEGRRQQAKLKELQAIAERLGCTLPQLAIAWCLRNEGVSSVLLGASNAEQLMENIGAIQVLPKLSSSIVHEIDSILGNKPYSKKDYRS
SMILES,cell count [1],inhibition [1],inhibition of aggregation [2],nuclei count [2] [%],inhibition [3],nuclei count [3] [%],fluorescence slope [4],NADPH fluorescence slope [5],slope [6],outcome [7],inhibition [8],inhibition [9]
COC(=O)C1=C(C)Nc2ncnn2C1c1ccco1 (centres undefined),303,-4.2% (inactive),-6.6% (inactive),100,5.2% (inactive),93.9,-0.432 (inactive),-6e-05 (inactive),0.00405 (inactive),inactive,15.5% (inactive),16.5% (inactive)
Cc1nc(C)n(C(C)CC(=O)O)n1 (centres undefined),635,0.7% (inactive),53.1% (active),90.8,-147% (inactive),115,-0.386 (inactive),-4.4e-05 (inactive),0.00496 (inactive),inactive,5.03% (inactive),7.13% (inactive)
Cc1ccc2nc(/C(C#N)=N/O)[nH]c2c1,627,-1.7% (inactive),-7.3% (inactive),112,-34.1% (inactive),119,-0.376 (inactive),-8.1e-05 (inactive),0.00426 (inactive),inactive,6.84% (inactive),6.68% (inactive)
COc1cc2c(cc1OC)C(/C(C#N)=N\O)=NC(C)(C)C2,635,-39.6% (inactive),2.8% (inactive),107,33% (inactive),96.2,-0.432 (inactive),-2e-05 (inactive),0.0058 (inactive),inactive,13.5% (inactive),13.6% (inactive)
O=C(CN1CCN(Cc2ccc3c(c2)OCO3)CC1)N1CCc2[nH]c3ccc(F)cc3c2C1,687,13.9% (inactive),6.4% (inactive),96.6,34.4% (inactive),101,-0.409 (inactive),-6.8e-05 (inactive),0.00435 (inactive),inactive,12% (inactive),4.08% (inactive)
N#CCc1ccc(NC(=O)Nc2cccc(Cl)c2)cc1,321,-8.6% (inactive),-19.9% (inactive),85.4,-112% (inactive),137,-0.46 (inactive),-5.6e-05 (inactive),0.00505 (inactive),inactive,-26.8% (inactive),-62.7% (inactive)
CCn1c(SCC(N)=O)nnc1-c1ccc(S(=O)(=O)N2CCN(C)CC2)cc1,736,-10.2% (inactive),-23.3% (inactive),118,-11.3% (inactive),129,-0.396 (inactive),-1.7e-05 (inactive),0.00446 (inactive),inactive,-10.4% (inactive),-10.4% (inactive)
O=C(CSc1nnc(-c2ccccn2)n1Cc1ccccc1)N1CCCC1,340,8.1% (inactive),7.9% (inactive),112,19.6% (inactive),97.4,-0.365 (inactive),-6.5e-05 (inactive),0.00635 (inactive),inactive,3.06% (inactive),2.57% (inactive)
COC(=O)c1ccccc1NC(=O)c1cnc2sccn2c1=O,505,-19.2% (inactive),14% (inactive),77.5,14.9% (inactive),98,-0.369 (inactive),-5.8e-05 (inactive),0.00479 (inactive),inactive,5.91% (inactive),-1.07% (inactive)
CC(OC(=O)CNC(=O)C12CC3CC(CC(C3)C1)C2)C(=O)Nc1ccc(N2CCOCC2)cc1 (centres undefined),663,4.1% (inactive),3.3% (inactive),110,-47.1% (inactive),111,-0.448 (inactive),-5.7e-05 (inactive),0.00563 (inactive),inactive,-2.61% (inactive),-14.5% (inactive)
Cc1nn(C(=O)c2ccccc2)c2c1C(=O)CC(C)(C)C2,380,1.3% (inactive),-11.8% (inactive),104,-114% (inactive),112,-0.419 (inactive),-1e-05 (inactive),0.00514 (inactive),inactive,18.8% (inactive),17.1% (inactive)
O=C(NCCCN1CCCC1=O)c1cccnc1,364,2.5% (inactive),-3.8% (inactive),108,35.2% (inactive),100,-0.432 (inactive),-4.3e-06 (inactive),0.00372 (inactive),inactive,-11.4% (inactive),-7.12% (inactive)
CN(C)C(=O)CN(C)S(=O)(=O)c1ccc(Cl)cc1,447,8.7% (inactive),10.6% (inactive),93.2,-2.4% (inactive),113,-0.416 (inactive),-1.2e-05 (inactive),0.00557 (inactive),inactive,7.26% (inactive),6.1% (inactive)
Cc1cc(NC(=O)Cc2c(F)cccc2Cl)no1,586,-1.1% (inactive),-15.9% (inactive),99.9,34.2% (inactive),94.3,-0.44 (inactive),-2.5e-05 (inactive),0.00621 (inactive),inactive,14.4% (inactive),19.6% (inactive)
CCOC(=O)c1ccc2[nH]c3c(c2c1)CCCCC3=O,681,-11% (inactive),-12.9% (inactive),106,32% (inactive),96.5,-0.389 (inactive),-5.3e-05 (inactive),0.00399 (inactive),inactive,-36.8% (inactive),-77.8% (inactive)
CCN(CC)S(=O)(=O)c1ccc(NC(=O)c2cccc3c2C(=O)N(CCOC)C3)cc1,778,-3.6% (inactive),5.3% (inactive),93.3,-84.2% (inactive),129,-0.244 (inactive),-2.6e-05 (inactive),0.00636 (inactive),inactive,10.3% (inactive),26.3% (inactive)
Cc1cc(NC(=O)CS(=O)(=O)c2cn(Cc3ccccc3Cl)c3ccccc23)no1,767,-27.1% (inactive),0.3% (inactive),98.5,67.2% (active),83.3,-0.323 (inactive),-2.3e-05 (inactive),0.00422 (inactive),inactive,7.87% (inactive),2.26% (inactive)
CC(=O)Nc1ccccc1OCC(=O)c1cc(C)n(Cc2cccs2)c1C,425,-2% (inactive),-13.7% (inactive),45.4,-54.1% (inactive),107,-0.475 (inactive),-4.2e-05 (inactive),0.00662 (inactive),inactive; toxic,49.5% (inactive),-26.5% (inactive)
COc1cccc(NC(=O)N(CCCN2CCOCC2)C(C)c2cc3cccc(OC)c3o2)c1 (centres undefined),863,5% (inactive),-3.4% (inactive),106,-93.2% (inactive),132,-0.433 (inactive),-6.3e-05 (inactive),0.00436 (inactive),inactive,16.5% (inactive),34.8% (inactive)
CCC(CCC(=O)Nc1cccc(C(=O)O)c1)C(=O)O (centres undefined),506,8.8% (inactive),10.2% (inactive),86.5,49.6% (inactive),74.2,-0.448 (inactive),-2.4e-05 (inactive),0.00563 (inactive),inactive,4.27% (inactive),-4.76% (inactive)
Cc1cc(C(=O)COC(=O)CCc2nc3ccccc3s2)c(C)n1C,170,-10.5% (inactive),14.2% (inactive),108,-16% (inactive),96,-0.454 (inactive),-3.3e-05 (inactive),0.00538 (inactive),inactive,16.3% (inactive),7.6% (inactive)
CC(C)(C)C(=O)OCC1OC(n2cnc(C(N)=O)n2)C(O)C1O (centres undefined),468,-8.7% (inactive),7.9% (inactive),88.9,49.3% (inactive),88,-0.382 (inactive),8.9e-07 (inactive),0.00529 (inactive),inactive,5.04% (inactive),4.14% (inactive)
Cc1nc2ccccc2c(=O)n1NC(=O)Nc1ccccc1,592,0% (inactive),17.7% (inactive),83.8,-41.3% (inactive),97.5,-0.359 (inactive),-2.7e-05 (inactive),0.00703 (inactive),inactive,12.6% (inactive),-4.39% (inactive)
CCN(CC)C(=O)C1CCN(CC2CC=CCC2)CC1 (centres undefined),377,-8.2% (inactive),12.3% (inactive),110,-22.3% (inactive),76.6,-0.361 (inactive),2.7e-06 (inactive),0.00638 (inactive),inactive,-1.94% (inactive),9.42% (inactive)
N#CC1=C(N)N2C(=C(C#N)C13CCCCC3)SC1CCCCC12O (centres undefined),322,11.4% (inactive),3.6% (inactive),91.5,-4.6% (inactive),116,-0.405 (inactive),1.2e-05 (inactive),0.00499 (inactive),inactive,19% (inactive),24.3% (inactive)
COc1cc(C(=O)N(C)c2nnc(-c3cccnc3)s2)cc(OC)c1OC,646,-5.5% (inactive),0.4% (inactive),99.2,3.6% (inactive),103,-0.5 (inactive),1.3e-05 (inactive),0.00473 (inactive),inactive,-9.5% (inactive),-1.29% (inactive)
COC(=O)c1[nH]c2ccc(C)cc2c1NC(=O)CN1CCC(C)CC1,340,-0.4% (inactive),15.7% (inactive),103,-18.4% (inactive),120,-0.337 (inactive),-5.5e-05 (inactive),0.00492 (inactive),inactive,4.88% (inactive),2.95% (inactive)
